Measured values from ChEMBL document CHEMBL1629434, “Cholesterol-based α-phenyl-N-tert-butyl nitrone derivatives as antioxidants against light-induced retinal degeneration” (Bioorg Med Chem Lett, 2010).
The source made the active and inactive calls. The rule behind the calls is not given here.

Assays:
Rattus norvegicus [1] = organism: Rattus norvegicus; experiment: Protection against light-induced photoreceptor degradation in albino rat retina exposed to bright fluorescent light assessed as reduction in ONL thickness on superior side at 1 mM, intravitreally after 24 hrs; assay type: functional, organism-based
How it was run: (§1)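 Albino rats got a 2 µL intravitreal injection 18 h before 24 h exposure to bright fluorescent light. Compounds insoluble in PBS 1× at 1 mM were given in DMSO 2%; PBS-soluble ones were given in PBS 1×. Untreated-unexposed and DMSO 2% groups served as controls.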

[2] = Solubility of the compound at 1 mM in 2% DMSO; assay type: physicochemical; settings: 1000 µM
[3] = Solubility of the compound at 1 mM in PBS; assay type: physicochemical; settings: buffer, 1000 µM
Rattus norvegicus [4] = organism: Rattus norvegicus; experiment: Protection against light-induced photoreceptor degradation in albino rat retina exposed to 12 hrs dark and 12 hrs light assessed as reduction in ONL thickness on inferior side at 9 mM, intravitreally after 24 hrs; assay type: functional, organism-based; how it was run: as §1
[5] = Half life in albino rat retina; assay type: ADME, tissue-based
Rattus norvegicus [6] = organism: Rattus norvegicus; experiment: Protection against light-induced photoreceptor degradation in albino rat retina exposed to 12 hrs dark and 12 hrs light assessed as reduction in ONL thickness at 1 mM, intravitreally after 24 hrs; assay type: functional, organism-based; how it was run: as §1
Rattus norvegicus [7] = organism: Rattus norvegicus; experiment: Protection against light-induced photoreceptor degradation in albino rat retina exposed to 12 hrs dark and 12 hrs light assessed as reduction in ONL thickness on superior side at 9 mM, intravitreally after 24 hrs; assay type: functional, organism-based; how it was run: as §1

Compound | Activity (Rattus norvegicus [1]) | solubility [2] | solubility [3] | Activity (Rattus norvegicus [4]) | half-life [5] [min] | Activity (Rattus norvegicus [6]) | Activity (Rattus norvegicus [7])
CC(C)CCC[C@@H](C)[C@H]1CC[C@H]2[C@@H]3CC=C4C[C@@H](OCCC(=O)NCC(C)(C)/[N+]([O-])=C/c5ccc(CNC(=O)[C@@H](O)[C@H](O)[C@H](O[C@@H]6O[C@H](CO)[C@H](O)[C@H](O)[C@H]6O)[C@@H](O)CO)cc5)CC[C@]4(C)[C@H]3CC[C@]12C | inactive | soluble | Insoluble | – | – | – | –
CC(C)CCC[C@@H](C)[C@H]1CC[C@H]2[C@@H]3CC=C4C[C@@H](OCCC(=O)NCc5ccc(/C=[N+](\[O-])C(C)(C)CNC(=O)[C@@H](O)[C@H](O)[C@H](O[C@@H]6O[C@H](CO)[C@H](O)[C@H](O)[C@H]6O)[C@@H](O)CO)cc5)CC[C@]4(C)[C@H]3CC[C@]12C | Active | soluble | Insoluble | – | – | – | –
CC(C)(C)/[N+]([O-])=C/c1ccccc1 | – | – | – | Active | 120 | inactive | Active
